# Measured values published in article PMC9289877 (Journal of Medicinal Chemistry, 2022).
# *1 amine or outer side, *2 acyl side, *3 side chain or, on linkers, in order; H or OH if unused. Where a SMILES comes first, the peptide text is derived from it. The star is where a group is joined. X4 = CC(ON(C(C)(C)C)C(C)(C)C)c1ccc(O*)cc1; Suc = O=C(CCC(=O)[*:2])[*:1]
# B1: eglin C: a potent HNE inhibitor (CIBA-GEIGY) (protein, UniProt P01051 1-70, looked up)
# Eglin C: TEFGSELKSFPEVVGKTVDQAREYFTLHYPQYDVYFLPEGSPVTLDLRYNRVRVFYNPGTNVVNHVPHVG
# What was measured:
# [1] = tested on: U87 human glioblastoma cell line; assay: PrestoBlue viability test on U87 cells with or without HNE; format: cell-based; settings: 48 h
# In short: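 U87 cells were seeded and cultured for 48 h, then switched to serum-free DMEM. Test compound (0–400 μM) and HNE 0.68 μM were added; where used, eglin C 10 μM was added before HNE. After 1 h, 10% serum was added and incubation continued for 24, 48 or 72 h. PrestoBlue reagent (1/10 volume) was added for 30 min at 37 °C, and fluorescence was read at ex 560/em 590 nm.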
# [2] = tested on: caspase 3/7 activation in U87 cells; assay: Caspase-Glo 3/7 assay in U87 cells; format: cell-based, human; settings: doxorubicin 2 μM
# In short: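 U87 human glioblastoma cells were grown in DMEM with 10% FBS at 37 °C and 5% CO2, then seeded and cultured for 48 h before treatment. Doxorubicin 2 μM served as the apoptosis control, and signals were followed over time up to 48 h. For Caspase-Glo 3/7, plate and reagent were equilibrated to room temperature, then reagent was added to the wells. After 15 min at room temperature, luminescence was read.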
# U87 cells = assay: RealTime-Glo Annexin V Apoptosis and Necrosis Assay in U87 cells; format: cell-based, human; settings: doxorubicin 2 μM
# In short: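 U87 cells were kept in DMEM with 10% FBS at 37 °C and 5% CO2, seeded for 48 h, then exposed to doxorubicin 2 μM as the apoptosis control and followed up to 48 h. RealTime-Glo detection reagent was added to the live-cell medium. Annexin V binding was read by luminescence. Necrosis was read as fluorescence of a cell-impermeant DNA dye (ex 485/em 530 nm) after 60 min at 37 °C.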
molecule,measurement,setting,value
"CC(NC(=O)CCC(=O)O)C(=O)NC(C)C(=O)N1CCCC1C(=O)NC(C(=O)Oc1ccc(C(C)ON(C(C)(C)C)C(C)(C)C)cc1)C(C)C (stereo not drawn) [suc-AAPV-phenol-DBNO, Acid 4-((1-((1-(2-((1-(4-(1-((di-tert-butylamino)oxy)ethyl)phenoxy)-3-methyl-1-oxobutan-2-yl)carbamoyl)pyrrolidin-1-yl)-1-oxopropan-2-yl)amino)-1-oxopropan-2-yl)amino)-4-oxobutanoic Acid] (Suc-AAPV-X4; configuration not given here)",effect on viability in the presence of HNE,"[1]; U87 cells, prodrug 0–400 μM, HNE 0.68 μM",does not have any measurable effect
COc1cccc2c1C(=O)c1c(O)c3c(c(O)c1C2=O)C[C@@](O)(C(=O)CO)C[C@@H]3O[C@H]1C[C@H](N)[C@H](O)[C@H](C)O1 [doxorubicin],U87 population still viable,[1]; doxorubicin 2 μM,50%
same,caspase activity (positive control),[2],increases between 24 and 48 h
same,DNA+ labeling (positive control),U87 cells,increases regularly until 48 h
same,annexin V labeling (positive control),U87 cells; timing similar to caspase (24 to 48 h),highly AV+
B1,rescue of U87 cells from prodrug + HNE cytotoxicity by elastase inhibitor,"[1]; eglin C 10 μM added just before HNE 0.68 μM, four prodrugs",rescues the cells
